Experimental data reported in ChEMBL document CHEMBL1138434 (J Nat Prod, 2003).
≈ marks a conversion by molar mass, not a printed value. Calls of active or inactive are those of the source. No cut-off for these calls is given here.

Legend:
T47D = assay: Cytotoxicity against human T47D cells at 10 uM after 48 hrs by neutral red staining; assay type: cell-based
Procedure, shortened: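 T47D cells in DMEM/F12 with 10% FBS and penicillin/streptomycin, plated at 30 000 cells/well. After 24 h, compound added at final 0.03-10 µM and incubated 24 and 48 h at 37 °C. Then Neutral Red 0.15 mg/mL for 2 h, lysis in 0.04 N HCl/2-propanol, A540 minus A630. Viability given as percent of control.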

Saccharomyces cerevisiae [1] = assay: Antifungal activity against Saccharomyces cerevisiae DSY 416 expressing Candida albicans MDR1 after 40 to 48 hrs by serial dilution method in presence of 33 uM fluconazole; assay type: functional, organism-based; conditions: DSY 416, MDR1
Procedure, shortened: (§1)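 S. cerevisiae strains carrying C. albicans efflux pumps, grown 1-2 days from frozen stocks on YNB-URA/TRYP selection agar at 30 °C. Modified NCCLS broth microdilution: serial dilutions in 0.9% saline (compounds dissolved in DMSO), inoculum 1.0 × 10^4 CFU/mL in YPD. Incubated 30 °C for 40-48 h and read at 630 nm before and after. IC50 = 50% growth inhibition; MIC = lowest concentration with no detectable growth.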

Saccharomyces cerevisiae [2] = assay: Antifungal activity against Saccharomyces cerevisiae DSY 416 expressing Candida albicans MDR1 after 40 to 48 hrs by serial dilution method in absence of fluconazole; assay type: functional, organism-based; conditions: DSY 416, MDR1; procedure, shortened: as §1
Saccharomyces cerevisiae [3] = assay: Antifungal activity against Saccharomyces cerevisiae DSY 415 expressing Candida albicans CDR1 after 40 to 48 hrs by serial dilution method in presence of 33 uM fluconazole; assay type: functional, organism-based; procedure, shortened: as §1
Saccharomyces cerevisiae [4] = assay: Antifungal activity against Saccharomyces cerevisiae DSY 415 expressing Candida albicans CDR1 after 40 to 48 hrs by serial dilution method in absence of fluconazole; assay type: functional, organism-based; procedure, shortened: as §1
Saccharomyces cerevisiae [5] = assay: Antifungal activity against Saccharomyces cerevisiae DSY 415 expressing Candida albicans CDR1 after 40 to 48 hrs by serial dilution method; assay type: functional, organism-based; procedure, shortened: as §1
Saccharomyces cerevisiae [6] = assay: Potentiation of fluconazole-induced antifungal activity against Saccharomyces cerevisiae DSY 415 expressing Candida albicans CDR1 assessed as fractional inhibitory concentration at 3.8 uM after 40 to 48 hrs by checkerboard assay; assay type: functional
Procedure, shortened: (§2)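 Checkerboard in 96-well format: FLU serially diluted along one axis and partner agent along the other, covering all combinations. S. cerevisiae pump strains or null strain at 1.0 × 10^4 CFU/mL in YPD, 30 °C for 40-48 h, growth read at 630 nm. FIC uses IC50 endpoint; FLU at 0.5 µM (null pump), 50 µM (CDR1, MDR1), 1.56 µM (CDR2), 3.13 µM (FLU1).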

Saccharomyces cerevisiae [7] = assay: Potentiation of fluconazole-induced antifungal activity against Saccharomyces cerevisiae DSY 416 expressing Candida albicans MDR1 assessed as fractional inhibitory concentration at 3.8 uM after 40 to 48 hrs by checkerboard assay; assay type: functional; procedure, shortened: as §2
Saccharomyces cerevisiae [8] = assay: Potentiation of fluconazole-induced antifungal activity against Saccharomyces cerevisiae DSY 417 expressing Candida albicans CDR2 assessed as fractional inhibitory concentration at 3.8 uM after 40 to 48 hrs by checkerboard assay; assay type: functional; procedure, shortened: as §2
Saccharomyces cerevisiae [9] = assay: Potentiation of fluconazole-induced antifungal activity against Saccharomyces cerevisiae DSY 426 expressing Candida albicans FLU1 assessed as fractional inhibitory concentration at 3.8 uM after 40 to 48 hrs by checkerboard assay; assay type: functional; procedure, shortened: as §2
Saccharomyces cerevisiae [10] = assay: Potentiation of fluconazole-induced antifungal activity against Saccharomyces cerevisiae DSY 390 assessed as fractional inhibitory concentration at 3.8 uM after 40 to 48 hrs by checkerboard assay; assay type: functional; procedure, shortened: as §2
Saccharomyces cerevisiae [11] = assay: Potentiation of fluconazole-induced antifungal activity against Saccharomyces cerevisiae DSY 415 expressing Candida albicans CDR1 assessed as fractional inhibitory concentration at 3.1 uM after 40 to 48 hrs by checkerboard assay; assay type: functional
Procedure, shortened: (§3)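 This was a checkerboard in a modified NCCLS microdilution: fluconazole and second agent were each serially diluted in saline and combined in all concentration pairs. Pump-expressing or null S. cerevisiae inoculum was 1.0 × 10^4 CFU/mL in YPD, with OD630 read before and after 40-48 h at 30 °C. FIC used IC50 as endpoint. FLU levels for FIC were 0.5 µM (null), 50 µM (CDR1, MDR1), 1.56 µM (CDR2) and 3.13 µM (FLU1).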

Saccharomyces cerevisiae [12] = assay: Potentiation of fluconazole-induced antifungal activity against Saccharomyces cerevisiae DSY 416 expressing Candida albicans MDR1 assessed as fractional inhibitory concentration at 3.1 uM after 40 to 48 hrs by checkerboard assay; assay type: functional; procedure, shortened: as §3
Saccharomyces cerevisiae [13] = assay: Potentiation of fluconazole-induced antifungal activity against Saccharomyces cerevisiae DSY 417 expressing Candida albicans CDR2 assessed as fractional inhibitory concentration at 3.1 uM after 40 to 48 hrs by checkerboard assay; assay type: functional; procedure, shortened: as §3
Saccharomyces cerevisiae [14] = assay: Potentiation of fluconazole-induced antifungal activity against Saccharomyces cerevisiae DSY 426 expressing Candida albicans FLU1 assessed as fractional inhibitory concentration at 3.1 uM after 40 to 48 hrs by checkerboard assay; assay type: functional; procedure, shortened: as §3
Saccharomyces cerevisiae [15] = assay: Potentiation of fluconazole-induced antifungal activity against Saccharomyces cerevisiae DSY 390 assessed as fractional inhibitory concentration at 3.1 uM after 40 to 48 hrs by checkerboard assay; assay type: functional; procedure, shortened: as §3
Saccharomyces cerevisiae [16] = assay: Antifungal activity against Saccharomyces cerevisiae DSY 390 after 40 to 48 hrs by serial dilution method; assay type: functional, organism-based
Procedure, shortened: (§4)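 S. cerevisiae strains (null pump DSY 390, or carrying C. albicans CDR1, MDR1, CDR2, FLU1 pumps) were grown from −80 °C glycerol stocks on YNB-URA/TRYP selection agar at 30 °C. The modified NCCLS broth microdilution used compound serially diluted in 0.9% saline from DMSO, with YPD inoculum at 1.0 × 10^4 CFU/mL final. Plates were read at OD630 before and after 40-48 h at 30 °C. IC50 = 50% growth inhibition; MIC = no detectable growth.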

Saccharomyces cerevisiae [17] = assay: Antifungal activity against Saccharomyces cerevisiae DSY 416 expressing Candida albicans MDR1 after 40 to 48 hrs by serial dilution method; assay type: functional, organism-based; conditions: for MIC: DSY 416; for IC50: DSY 416, MDR1; procedure, shortened: as §4
Saccharomyces cerevisiae [18] = assay: Antifungal activity against Saccharomyces cerevisiae DSY 417 expressing Candida albicans CDR2 after 40 to 48 hrs by serial dilution method; assay type: functional, organism-based; procedure, shortened: as §4
Saccharomyces cerevisiae [19] = assay: Antifungal activity against Saccharomyces cerevisiae DSY 426 expressing Candida albicans FLU1 after 40 to 48 hrs by serial dilution method; assay type: functional, organism-based; procedure, shortened: as §1
Saccharomyces cerevisiae [20] = assay: Potentiation of fluconazole-induced antifungal activity against Saccharomyces cerevisiae DSY 415 expressing Candida albicans CDR1 assessed as fractional inhibitory concentration at 0.1 uM after 40 to 48 hrs by checkerboard assay; assay type: functional; procedure, shortened: as §2
Saccharomyces cerevisiae [21] = assay: Potentiation of fluconazole-induced antifungal activity against Saccharomyces cerevisiae DSY 416 expressing Candida albicans MDR1 assessed as fractional inhibitory concentration at 0.1 uM after 40 to 48 hrs by checkerboard assay; assay type: functional; procedure, shortened: as §2
Saccharomyces cerevisiae [22] = assay: Potentiation of fluconazole-induced antifungal activity against Saccharomyces cerevisiae DSY 417 expressing Candida albicans CDR2 assessed as fractional inhibitory concentration at 0.1 uM after 40 to 48 hrs by checkerboard assay; assay type: functional; procedure, shortened: as §2
Saccharomyces cerevisiae [23] = assay: Potentiation of fluconazole-induced antifungal activity against Saccharomyces cerevisiae DSY 426 expressing Candida albicans FLU1 assessed as fractional inhibitory concentration at 0.1 uM after 40 to 48 hrs by checkerboard assay; assay type: functional; procedure, shortened: as §2
Saccharomyces cerevisiae [24] = assay: Potentiation of fluconazole-induced antifungal activity against Saccharomyces cerevisiae DSY 390 assessed as fractional inhibitory concentration at 0.1 uM after 40 to 48 hrs by checkerboard assay; assay type: functional; procedure, shortened: as §2
[25] = biological target: T1, Multidrug resistance protein 1 (Candida albicans (strain SC5314 / ATCC MYA-2876) (Yeast)) (UniProt Q5ABU7); assay: Inhibition of Candida albicans MDR1-mediated fluconazole resistance in Saccharomyces cerevisiae DSY 416 up to 90 uM
T1 sequence (whole entry): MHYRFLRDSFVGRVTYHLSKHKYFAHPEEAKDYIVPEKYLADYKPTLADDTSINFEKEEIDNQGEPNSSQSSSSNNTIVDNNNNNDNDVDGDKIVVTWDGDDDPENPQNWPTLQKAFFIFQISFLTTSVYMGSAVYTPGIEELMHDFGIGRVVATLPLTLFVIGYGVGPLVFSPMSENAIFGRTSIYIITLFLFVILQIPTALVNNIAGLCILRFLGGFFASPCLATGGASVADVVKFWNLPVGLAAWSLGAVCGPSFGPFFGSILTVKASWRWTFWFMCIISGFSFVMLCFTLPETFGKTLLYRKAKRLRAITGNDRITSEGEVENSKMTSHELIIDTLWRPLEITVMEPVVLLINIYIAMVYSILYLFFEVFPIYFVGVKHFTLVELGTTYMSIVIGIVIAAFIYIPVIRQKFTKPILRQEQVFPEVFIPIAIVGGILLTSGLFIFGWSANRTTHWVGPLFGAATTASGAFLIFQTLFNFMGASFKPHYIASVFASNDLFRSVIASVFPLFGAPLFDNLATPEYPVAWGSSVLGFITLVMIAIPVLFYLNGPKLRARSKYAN

Structure (SMILES): CC(=O)O[C@H]1C=C2[C@@H]3CC[C@H]([C@H](C)CCCC(C)C)[C@@]3(C)C[C@@H]3O[C@@]23[C@@]2(CO)CC[C@H](O)C[C@]12O
- Activity (T47D): Non-toxic
- IC50 (Saccharomyces cerevisiae [1]): < 4 µM
- IC50 (Saccharomyces cerevisiae [2]): > 104 µM
- IC50 (Saccharomyces cerevisiae [3]): 31 µM
- IC50 (Saccharomyces cerevisiae [4]): > 104 µM
- IC50 (Saccharomyces cerevisiae [5]): > 30 µM
- fractional inhibitory concentration index (FICI) (Saccharomyces cerevisiae [6]): 0.88
- fractional inhibitory concentration index (FICI) (Saccharomyces cerevisiae [7]): 0.05
- fractional inhibitory concentration index (FICI) (Saccharomyces cerevisiae [8]): 1.6
- fractional inhibitory concentration index (FICI) (Saccharomyces cerevisiae [9]): 1.26
- fractional inhibitory concentration index (FICI) (Saccharomyces cerevisiae [10]): 1.85

Structure (SMILES): CC(C)[C@@H]1OC(=O)[C@@H](Cc2ccccc2)N(C)C(=O)[C@H](C(C)C)OC(=O)[C@@H](Cc2ccccc2)N(C)C(=O)[C@H](C(C)C)OC(=O)[C@@H](Cc2ccccc2)N(C)C1=O [BEAUVERICIN]
- fractional inhibitory concentration index (FICI) (Saccharomyces cerevisiae [11]): 0.045
- fractional inhibitory concentration index (FICI) (Saccharomyces cerevisiae [12]): 2
- fractional inhibitory concentration index (FICI) (Saccharomyces cerevisiae [13]): 1.3
- fractional inhibitory concentration index (FICI) (Saccharomyces cerevisiae [14]): 2
- fractional inhibitory concentration index (FICI) (Saccharomyces cerevisiae [15]): 2.57

Structure (SMILES): C[C@@H]1[C@H](O)[C@@H](C)/C=C/C=C/C=C/C=C/C=C/C=C/C=C/[C@H](O[C@@H]2O[C@H](C)[C@@H](O)[C@H](N)[C@@H]2O)C[C@@H]2O[C@](O)(C[C@@H](O)C[C@@H](O)[C@H](O)CC[C@@H](O)C[C@@H](O)CC(=O)O[C@H]1C)C[C@H](O)[C@H]2C(=O)O [AMPHOTERICIN B]
- IC50 (Saccharomyces cerevisiae [16]): 0.55 µM
- MIC (Saccharomyces cerevisiae [16]): 0.75 µM (≈ 0.693 µg/mL)
- MIC (Saccharomyces cerevisiae [17]): 0.75 µM (≈ 0.693 µg/mL)
- IC50 (Saccharomyces cerevisiae [17]): 0.55 µM
- IC50 (Saccharomyces cerevisiae [5]): 0.55 µM
- MIC (Saccharomyces cerevisiae [5]): 0.75 µM (≈ 0.693 µg/mL)
- IC50 (Saccharomyces cerevisiae [18]): 0.55 µM
- MIC (Saccharomyces cerevisiae [18]): 0.75 µM (≈ 0.693 µg/mL)
- IC50 (Saccharomyces cerevisiae [19]): 0.55 µM
- MIC (Saccharomyces cerevisiae [19]): 0.75 µM (≈ 0.693 µg/mL)
- fractional inhibitory concentration index (FICI) (Saccharomyces cerevisiae [20]): 0.89
- fractional inhibitory concentration index (FICI) (Saccharomyces cerevisiae [21]): 1.42
- fractional inhibitory concentration index (FICI) (Saccharomyces cerevisiae [22]): 1.58
- fractional inhibitory concentration index (FICI) (Saccharomyces cerevisiae [23]): 0.97
- fractional inhibitory concentration index (FICI) (Saccharomyces cerevisiae [24]): 1.85

Structure (SMILES): CC(=O)OC[C@]12CC[C@H](OC(C)=O)C[C@]1(O)[C@@H](OC(C)=O)C=C1[C@@H]3CC[C@H]([C@H](C)CCCC(C)C)[C@@]3(C)C[C@@H]3O[C@@]132
- Activity [25]: inactive

Structure (SMILES): OC(Cn1cncn1)(Cn1cncn1)c1ccc(F)cc1F [FLUCONAZOLE]
- IC50 (Saccharomyces cerevisiae [16]): 3.5 µM
- MIC (Saccharomyces cerevisiae [16]): 8 µM (≈ 2.45 µg/mL)
- MIC (Saccharomyces cerevisiae [17]): > 400 µM
- IC50 (Saccharomyces cerevisiae [17]): > 400 µM
- IC50 (Saccharomyces cerevisiae [5]): 300 µM
- MIC (Saccharomyces cerevisiae [5]): 400 µM (≈ 123 µg/mL)
- IC50 (Saccharomyces cerevisiae [18]): 15 µM
- MIC (Saccharomyces cerevisiae [18]): 25 µM (≈ 7.66 µg/mL)
- IC50 (Saccharomyces cerevisiae [19]): 35 µM
- MIC (Saccharomyces cerevisiae [19]): 50 µM (≈ 15.3 µg/mL)
